The subject of assay [1] is CHO. Description: Selectivity ratio of Ki for human adenosine A2A receptor expressed in CHO cells to Ki for human adenosine A3 receptor expressed in CHO cells. It is filed as cell-based.
Assay [2] concerns CHO. Briefly: Selectivity ratio of Ki for human adenosine A1 receptor expressed in CHO cells to Ki for human adenosine A2A receptor expressed in CHO cells. It is filed as cell-based.
Assay [3] has as its target T1, Adenosine receptor A2b (Homo sapiens, UniProt P29275).
T1 sequence (P29275 whole entry): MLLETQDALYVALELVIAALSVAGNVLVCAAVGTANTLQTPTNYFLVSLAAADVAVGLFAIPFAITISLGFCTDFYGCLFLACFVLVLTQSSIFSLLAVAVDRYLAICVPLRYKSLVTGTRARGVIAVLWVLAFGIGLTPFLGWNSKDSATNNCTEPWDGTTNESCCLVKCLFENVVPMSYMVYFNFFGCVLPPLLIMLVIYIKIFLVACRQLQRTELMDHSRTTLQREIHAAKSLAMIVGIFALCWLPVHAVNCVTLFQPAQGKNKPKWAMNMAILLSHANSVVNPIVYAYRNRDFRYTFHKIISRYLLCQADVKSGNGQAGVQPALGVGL
Description: Antagonist activity at human adenosine A2B receptor expressed in CHO cells assessed as inhibition of NECA-stimulated adenylyl cyclase activity. It is filed as functional, cell-based. Summed up:
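Membranes from stably transfected CHO cells, made with a single high-speed centrifugation of the homogenate. Incubated 20 min with about 150 000 cpm [α-³²P]ATP, in a mixture without EGTA and NaCl. IC50 for concentration-dependent inhibition of NECA-stimulated adenylyl cyclase was fitted with the Hill equation and converted to Ki by Cheng–Prusoff.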

In assay [4] the target is T2, Adenosine receptor A3 (Homo sapiens, UniProt P0DMS8).
T2 sequence (P0DMS8 whole entry): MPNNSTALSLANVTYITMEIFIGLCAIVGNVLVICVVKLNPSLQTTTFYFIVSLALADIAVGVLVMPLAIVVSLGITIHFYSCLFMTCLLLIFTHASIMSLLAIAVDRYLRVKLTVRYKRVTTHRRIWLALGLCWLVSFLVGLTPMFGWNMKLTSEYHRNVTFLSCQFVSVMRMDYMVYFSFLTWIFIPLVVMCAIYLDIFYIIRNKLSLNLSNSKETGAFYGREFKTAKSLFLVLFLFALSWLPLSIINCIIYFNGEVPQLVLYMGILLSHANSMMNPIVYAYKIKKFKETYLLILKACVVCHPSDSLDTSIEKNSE
Briefly: Displacement of [3H]NECA from human adenosine A3 receptor expressed in CHO cells. Format: cell-based. Summed up:
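Radioligand [³H]NECA was used on membranes from stably transfected CHO cells, prepared by a 1000g clearing spin then pelleting at 100 000g. Pellets were resuspended in binding buffer, frozen in liquid nitrogen and stored. Nonspecific binding was defined with 100 μM R-PIA.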

Assay [5] has as its target T3, Adenosine receptor A1 (Homo sapiens, UniProt P30542).
T3 sequence (P30542 whole entry): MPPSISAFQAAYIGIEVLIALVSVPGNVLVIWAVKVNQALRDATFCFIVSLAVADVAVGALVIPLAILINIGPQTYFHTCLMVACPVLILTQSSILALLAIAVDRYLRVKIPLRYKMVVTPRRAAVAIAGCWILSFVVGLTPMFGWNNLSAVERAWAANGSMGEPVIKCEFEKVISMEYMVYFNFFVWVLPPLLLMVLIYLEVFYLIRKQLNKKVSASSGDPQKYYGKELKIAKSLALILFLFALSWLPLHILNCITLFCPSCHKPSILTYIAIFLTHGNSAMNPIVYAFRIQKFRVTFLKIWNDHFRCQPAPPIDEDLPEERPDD
Briefly: Displacement of [3H]CCPA from human adenosine A1 receptor expressed in CHO cells. Format: cell-based. Summed up:
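Stably transfected CHO cells were homogenised and spun at 1000g to remove nuclei and fragments. Membranes were then pelleted at 100 000g, resuspended in binding buffer, frozen in liquid nitrogen and stored. Radioligand was [³H]CCPA, with nonspecific binding defined by 1 mM theophylline.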

In assay [6] the target is Adenosine receptor A2a (Homo sapiens, UniProt P29274). Description: Displacement of [3H]NECA from human adenosine A2A receptor expressed in CHO cells. It is filed as cell-based. A general note: Displacement assays read how much labelled ligand stays bound in the presence of the test substance.
Sequence of Adenosine receptor A2a (P29274 whole entry): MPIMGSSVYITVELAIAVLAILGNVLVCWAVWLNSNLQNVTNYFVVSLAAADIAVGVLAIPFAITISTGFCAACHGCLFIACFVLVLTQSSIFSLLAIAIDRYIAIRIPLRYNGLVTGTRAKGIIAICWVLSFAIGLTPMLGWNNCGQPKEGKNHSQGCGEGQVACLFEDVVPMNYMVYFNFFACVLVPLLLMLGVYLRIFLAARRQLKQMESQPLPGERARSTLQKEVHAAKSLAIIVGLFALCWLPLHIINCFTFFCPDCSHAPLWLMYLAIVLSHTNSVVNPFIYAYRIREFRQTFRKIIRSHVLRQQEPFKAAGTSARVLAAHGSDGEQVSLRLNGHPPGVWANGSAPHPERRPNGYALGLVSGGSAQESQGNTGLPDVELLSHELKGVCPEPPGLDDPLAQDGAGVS
The target in assay [7] is Adenosine receptors; A1 & A3 (Homo sapiens) (UniProt P30542+P0DMS8). Description: Selectivity ratio of Ki for human adenosine A1 receptor expressed in CHO cells to Ki for human adenosine A3 receptor expressed in CHO cells. Format: cell-based.

Structures are written as SMILES.

The values below come from ChEMBL document CHEMBL3351655, “Scaffold decoration at positions 5 and 8 of 1,2,4-triazolo[1,5-c]pyrimidines to explore the antagonist profiling on adenosine receptors: a preliminary structure-activity relationship study” (J Med Chem, 2014).

As to `CCOC(=O)c1cnc(NCc2ccc(C)cc2)n2nc(-c3ccco3)nc12`, the figures for the Ratio Ki in assay [1], in assay [2] and in assay [7] were 2.17, 11 and 23.9, respectively. Moreover, the Ki was 10 µM in assay [3], 56.1 nM in assay [4], 1340 nM in assay [5] and 122 nM in assay [6].
For the molecule `CNC(=O)c1cnc(NC(=O)NC2CCCCC2)n2nc(-c3ccco3)nc12`, the figures for the Ratio Ki in assay [1], in assay [2] and in assay [7] were 0.08, 5.91 and 0.48, respectively. Also, the Ki in assay [3] was greater than 30 µM; in assay [4], 18700 nM; in assay [5], 8990 nM; in assay [6] it was 1520 nM.
In the case of `CCOC(=O)c1cnc(NC(=O)Cc2ccccc2)n2nc(-c3ccco3)nc12`, the figures for the Ratio Ki in assay [1], in assay [2] and in assay [7] were 16.5, greater than 2.34 and greater than 38.6, respectively. Also, the Ki in assay [3] is greater than 30 µM; in assay [4], 2590 nM; in assay [5], greater than 100000 nM; in assay [6] it was 42700 nM.
As for `CCCCCNc1ncc(C(=O)OCC)c2nc(-c3ccco3)nn12`, the values for the Ratio Ki in assay [1], in assay [2] and in assay [7] were 4.43, 12.2 and 54.2, respectively. For the same molecule, the Ki in assay [3] is greater than 10 µM; in assay [4] it was 11.3 nM; in assay [5], 613 nM; in assay [6] it was 50.1 nM.
On to `CCNc1ncc(C(=O)O)c2nc(-c3ccco3)nn12`, for which the Ratio Ki in assay [1] is 7.67; in assay [2], 3.23; in assay [7], 24.8. In addition, the Ki in assay [3] is greater than 10 µM; in assay [4], 480 nM; in assay [5], 11900 nM; in assay [6], 3680 nM.
For `CCOC(=O)c1cnc(NC)n2nc(-c3ccco3)nc12`, the Ratio Ki turned out to be 25.1 in assay [1], 9.4 in assay [2] and 236 in assay [7]. Also, the inhibitory constant (Ki) in assay [3] worked out at 2.45 µM; in assay [4] it was 4.14 nM; in assay [5] it was 978 nM; in assay [6], 104 nM.
For the molecule `COc1ccc(CNc2ncc(C(=O)O)c3nc(-c4ccco4)nn23)cc1`, the Ratio Ki was found to be 2.25 in assay [1], 0.46 in assay [2] and 1.04 in assay [7]. The Ki is greater than 30 µM in assay [3], 5520 nM in assay [4], 5760 nM in assay [5] and 12400 nM in assay [6].
In the case of `CCOC(=O)c1cnc(NC2CCCCCC2)n2nc(-c3ccco3)nc12`, the Ratio Ki in assay [1] amounted to 0.73; in assay [2] it was 0.98; in assay [7] it was 0.72. In addition, the inhibition constant Ki in assay [3] was greater than 10 µM; in assay [4], 321 nM; in assay [5] it was 231 nM; in assay [6] it was 235 nM.
As for `O=C(O)c1cnc(NCc2ccc(F)cc2)n2nc(-c3ccco3)nc12`, the Ratio Ki was 0.46 in assay [1], greater than 15.6 in assay [2] and greater than 7.14 in assay [7]. Also, the Ki in assay [3] was greater than 30 µM; in assay [4] it was 14000 nM; in assay [5], greater than 100000 nM; in assay [6] it was 6390 nM.
As to `O=C(O)c1cnc(NC2CCCC2)n2nc(-c3ccco3)nc12`, the Ratio Ki was found to be 2.11 in assay [1], 0.1 in assay [2] and 0.21 in assay [7]. Moreover, the Ki in assay [3] was greater than 10 µM; in assay [4], 17700 nM; in assay [5] it was 3790 nM; in assay [6], 37300 nM.
In the case of `O=C(Cc1ccccc1)Nc1ncc(C(=O)NCCc2ccccc2)c2nc(-c3ccco3)nn12`, the Ratio Ki in assay [1] was determined as 0.05; in assay [2], 11.3; in assay [7] it was 0.57. In addition, the Ki is greater than 30 µM in assay [3], 553 nM in assay [4], 317 nM in assay [5] and 28.1 nM in assay [6].
In the case of `O=C(O)c1cnc(NCc2ccc(-c3ccccc3)cc2)n2nc(-c3ccco3)nc12`, the Ratio Ki was greater than 3.53 in assay [1], less than 0.3 in assay [2] and 1.06 in assay [7]. In addition, the Ki in assay [3] was greater than 30 µM; in assay [4] it was 28300 nM; in assay [5], 30100 nM; in assay [6], greater than 100000 nM.
As to `CNC(=O)c1cnc(NC(=O)Nc2ccccc2)n2nc(-c3ccco3)nc12`, the values for the Ratio Ki in assay [1], in assay [2] and in assay [7] were 0.01, 21.9 and 0.17, respectively. Besides, the Ki in assay [3] was 1.18 µM; in assay [4], 730 nM; in assay [5], 126 nM; in assay [6], 5.76 nM.
For `CNC(=O)c1cnc(N)n2nc(-c3ccco3)nc12`, the Ratio Ki in assay [1] was determined as 0.02; in assay [2], 9; in assay [7] it was 0.22. In addition, the inhibition constant Ki in assay [3] was 2.03 µM; in assay [4] it was 609 nM; in assay [5], 135 nM; in assay [6], 15 nM.
Turning to `CCOC(=O)c1cnc(N2CCCCC2)n2nc(-c3ccco3)nc12`, the Ratio Ki in assay [1] is 4.62; in assay [2], 1.08; in assay [7], 5. For the same molecule, the Ki in assay [3] was greater than 10 µM; in assay [4], 1770 nM; in assay [5], 8860 nM; in assay [6], 8180 nM.

The Ki is the equilibrium dissociation constant of an inhibitor or competing ligand from its target.
